This is a sample that favours compounds with a hit; in the whole collection about 1% have one here.
PKA-R2B activ: activators of human PKA-R2B complex | AID 504700 | PKA-R2B holoenzyme dissociation, Cy5-IP20 fluorescence polarization; R2B truncated from residue 108, S112A mutant; 0% DMSO only, 100% 113 µM cGMP | P22694+P31323 | 0.079% of 340,000 active | activation, % at 11.4 µM;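 active = activation above a cutoff set at the mean over all compounds plus 3 SD, cut at about 18% in these data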;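 also: higher means more holoenzyme dissociation and a rise in polarization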
Tn6 DDE FP: disrupts Tn6 cyclic peptide binding to fibrin D-Dimer-E complex; P02675; Fibrin DD(E) TRITC-Tn6 fluorescence polarization displacement; inhibition, % at 8.3 µM; 0.21% of 370,000 active; AID 720509;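 active = inhibition above a per-campaign cutoff: mean of compounds within control limits plus 3 SD, cut at about 15% in these data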
Tn7 DDE FP: inhibitors of Tn7 peptide binding to human fibrin DD(E) | AID 720508 | inhibition, % at 8.3 µM | FP displacement of FITC-Tn7 peptide from fibrin DD(E); 0% = median of compound wells per plate | P02675 | 0.13% of 370,000 active;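 active = inhibition above the mean of compounds falling within the control limits plus 3 SD of them, cut at about 14% in these data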
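System: human fibrin DD(E); quantity: Fibrin-DD(E) at 2 µM final; also added: fluorescent Tn7 probe at 0.1 µM; compound dosing: single nominal test concentration of 8.3 µM per compound; schedule: 10 min preincubation, 3 h with tracer, room temperature; detection: fluorescence polarization of the labelled Tn7 tracer; repeats: one replicate per compound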
PKA-R1A act: PKA-R1A complex activation. P00514+P68181. PKA-R1A dissociation, Cy5-IP20 fluorescence polarization; scaled: DMSO 0%, 113 µM cGMP 100%. activation, % at 11.4 µM. 0.083% of 340,000 active. AID 504707;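 active = percent activation above the mean of all tested compounds plus 3 SD, cut at about 19% in these data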;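 also: higher means more PKAc released from R1A so a rise in polarization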
Neddylation inh: blocks human cullin neddylation; TR-FRET cullin neddylation, biochemical; inhibition, % at 25 µM; 0.58% of 360,000 active; in the data active = inhibition above about 36%
Target sequence (P61081 whole entry, looked up): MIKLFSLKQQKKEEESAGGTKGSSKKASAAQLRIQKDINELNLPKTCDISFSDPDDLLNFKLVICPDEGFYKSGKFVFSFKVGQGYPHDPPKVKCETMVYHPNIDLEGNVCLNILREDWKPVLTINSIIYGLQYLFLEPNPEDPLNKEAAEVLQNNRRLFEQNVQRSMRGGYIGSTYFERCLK
Target sequence (Q13564 whole entry, looked up): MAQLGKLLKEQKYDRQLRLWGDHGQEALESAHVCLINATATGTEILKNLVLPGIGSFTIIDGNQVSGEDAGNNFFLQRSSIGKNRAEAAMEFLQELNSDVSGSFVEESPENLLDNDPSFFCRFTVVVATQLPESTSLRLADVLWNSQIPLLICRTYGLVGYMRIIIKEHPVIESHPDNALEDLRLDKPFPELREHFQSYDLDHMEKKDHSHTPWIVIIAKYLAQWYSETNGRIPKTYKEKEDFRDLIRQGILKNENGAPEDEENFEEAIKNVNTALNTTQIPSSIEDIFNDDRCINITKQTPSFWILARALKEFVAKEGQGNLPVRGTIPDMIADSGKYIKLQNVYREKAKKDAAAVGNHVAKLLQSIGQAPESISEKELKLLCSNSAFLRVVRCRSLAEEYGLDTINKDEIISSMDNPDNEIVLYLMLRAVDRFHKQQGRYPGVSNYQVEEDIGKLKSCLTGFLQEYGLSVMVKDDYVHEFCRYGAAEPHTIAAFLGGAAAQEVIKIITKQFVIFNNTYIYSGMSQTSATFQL
Neddyl conf: confirmation of human cullin neddylation inhibitors; calls only at 25 µM; shares compounds with Neddylation inh; 13% of 1,800 active; TR-FRET cullin neddylation biochemical assay; in the data active = inhibition above about 40%;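 also: neddylation substrate is the cullin 1 ring ligase complex with SKP2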
Tn7 DDE conf: confirmation of inhibitors of Tn7 binding to human fibrin DD(E). shares compounds with Tn7 DDE FP. FP displacement of TRITC-Tn7 peptide from DD(E); 0% set at plate's compound-well median. inhibition, % at 8.3 µM. 5% of 460 active. AID 720628;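 active = inhibition above the campaign cutoff, the mean of compounds within control limits plus 3 SD, cut at about 14% in these data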;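 also: displacers lower polarization since freed probe rises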
Tn7 DDE ctr: counter-screen hit for Tn7 peptide-fibrin DD(E) binding disruption; shares compounds with Tn7 DDE FP; TRITC-Tn7 probe displacement, fluorescence polarization; inhibition, % at 8.3 µM; 3% of 460 active; AID 720633;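 active = inhibition above the cutoff, the mean of compounds lying between the control bounds plus 3 SD of those compounds, cut at about 17% in these data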
DDE Tn6 FP ctr: DD(E)-Tn6 binding inhibition, counter-screen | shares compounds with Tn6 DDE FP | Fibrin DD(E), TRITC-Tn6 fluorescence polarization displacement; 0% = median of compound wells, not DMSO | 2% of 680 active | inhibition, % at 8.3 µM;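 active = inhibition above the mean of test compounds lying between the control limits plus 3 SD of those, cut at about 14% in these data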
DDE Tn6 confirm: DD(E)-Tn6 binding inhibition, FP confirmation | shares compounds with Tn6 DDE FP | FP displacement of TRITC-Tn6 peptide from DD(E); 0% = per-plate median of test wells | inhibition, % at 8.3 µM | 10% of 680 active;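 active = inhibition above the mean of compounds lying within the control limits plus 3 SD, cut at about 16% in these data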
Numbers stand for hits; - = inactive; . = no result shown; + = active, no number.

SMILES	PKA-R2B activ	Tn6 DDE FP	Tn7 DDE FP	PKA-R1A act	Neddylation inh	Tn7 DDE conf	Tn7 DDE ctr	others
COc1ccc(N2CCN(CCCNC(=O)Cn3c(=O)c4cccn4c4cccnc43)CC2)c(OC)c1	.	-	-	.	.	.	.
CN(C(=O)COC(=O)c1cccc(Cl)c1)C1CCS(=O)(=O)C1 (stereo unspecified)	-	-	-	-	-	.	.
O=C(NCc1ccc(Cl)cc1)c1ccc(Cn2cc(C(F)(F)F)ccc2=O)cc1	-	-	48.7	-	-	26.9	-
CC(C)(C)c1cc[n+](-c2[nH]c(=O)sc2/C=N/NC([S-])=Nc2ccccc2)cc1	-	-	20	-	-	-	-
C=CCNC(=O)CN(Cc1ccccc1)S(=O)(=O)c1ccc(C)cc1	-	-	-	-	-	.	.
O=C(c1cccc(F)c1)N1CCCC(c2nc(-c3cccs3)no2)C1 (stereo unspecified)	.	-	15.3	.	.	-	-
C=CCNC(=O)CN(CCc1ccccc1)S(=O)(=O)c1ccccc1	-	-	15.8	-	-	-	-
CCn1c(=O)cc(SCC(=O)Nc2cccnc2)c2ccccc21	-	-	14.0	-	-	-	-
O=S1(=O)c2ccc(Br)cc2OC[C@H](Cc2ccccc2)N1Cc1cn(Cc2ccc(C(F)(F)F)cc2)nn1	.	-	-	.	.	.	.
COC(=O)[C@]12C[C@H](CC(=O)NCCC(C)C)C(=O)N(Cc3ccc(Cl)cc3Cl)C1=C[C@H](C1CCCC1)O[C@@H]2C	.	-	-	.	.	.	.
Cc1nn(C)c(C)c1CCC(=O)O	-	-	14	-	-	-	-
CC(C)OP(=O)(O)C(C)NC(=O)OCc1ccccc1 (stereo unspecified)	.	-	-	.	.	.	.
CC(C)(C)NC(=O)c1cc(-c2ccc3c(c2)OCO3)nc2ccccc12	-	-	-	-	46	.	.	Neddyl conf=-
Cc1ccc(NC(=O)c2ccc(NCCCN3CCC(C)CC3)c([N+](=O)[O-])c2)cc1F	-	-	15.3	-	-	-	-
COc1ccccc1-c1sc2ccccc2c1C#Cc1ccc(N(C)C)cc1	-	-	14	-	.	-	-
Cc1cc(C(F)F)n2ncc(C(=O)NCc3ccccc3C(F)(F)F)c2n1	-	-	14	-	-	-	-
CCC1=Nc2cc(C(=O)O)ccc2Sc2ccc(Cl)cc21	-	-	14.7	-	-	-	-
O=C(NNC(=O)c1ccccc1-n1cccc1)c1cncc(Br)c1	-	-	16.3	-	-	-	-
CCOC(=O)[C@H]1[C@H]2COc3ccccc3[C@@H]2N2C(=O)CN(Cc3ccc(C)cc3)C(=O)[C@@]12C	-	-	20	-	-	-	-
COc1ccc2oc3cc(C)[n+]([O-])c(-c4ccc(Cl)cc4)c3c2c1	-	-	-	-	41.8	.	.	Neddyl conf=-
COc1cc2c(c(OC)c1)C(=O)O[C@H](C)C[C@@H]1O[C@H]1CCCCC(=O)C2	.	-	-	.	.	.	.
Fc1ccc(-c2cc3nc4c(c(N5CCOCC5)n3n2)CCCC4)cc1	-	-	-	-	.	.	.
O=S1(=O)CC2c3ccc(F)cc3CN2CN1C1CCCC1 (stereo unspecified)	.	-	-	.	.	.	.
CCOC(=O)C1CCN(CC(=O)N2CCc3ccccc32)CC1	-	-	14	-	-	-	-
CCN(CC)c1ccc(/C=N/n2nnnc2N)c(O)c1	-	18.2	-	-	41.4	.	.	Neddyl conf=+;DDE Tn6 FP ctr=-;DDE Tn6 confirm=-
SMILES	PKA-R2B activ	Tn6 DDE FP	Tn7 DDE FP	PKA-R1A act	Neddylation inh	Tn7 DDE conf	Tn7 DDE ctr	others
NC(=O)c1ccc[n+]([C@H]2O[C@@H](COP(=O)([O-])OP(=O)(O)OC[C@H]3O[C@@H](n4cnc5c(N)ncnc54)[C@H](O)[C@@H]3O)[C@H](O)[C@@H]2O)c1	-	.	.	-	52	.	.
O=C(NCC(c1ccccc1)c1ccccc1)[C@H](Cc1ccccc1)NC1(C(=O)NC2CCCCC2)CCCC1	.	-	-	.	.	.	.
COc1ccc(C=Cc2ccc3ccccc3n2)c(OC)c1	-	-	27	-	-	-	-
O=C(O)c1cccc(N2CCCC2=O)c1	-	-	-	-	-	.	.
O=C(O)C1C2CCC1C(O)C2 (stereo unspecified)	-	-	17	-	-	-	-
COc1ccc(C(=O)NC2CCCc3ccccc32)cc1[N+](=O)[O-] (stereo unspecified)	-	-	-	-	-	.	.
Nc1nsc2ccccc12	-	-	-	-	-	.	.
Cc1ccccc1CN1[C@@H](C)[C@H](c2ccccc2)Oc2cccc(N3CCCC3)c2S1(=O)=O	.	-	-	.	.	.	.
CCN(CC)S(=O)(=O)c1cccc(C(=O)N/N=C2\CCCC(=O)C2)c1	-	-	25	-	-	-	-
O=C(N/N=C/c1cccnc1)c1ccc(CN2c3cccc4cccc(c34)S2(=O)=O)cc1	-	-	-	-	46	.	.	Neddyl conf=+
Nc1ncnc2c1ncn2[C@@H]1O[C@H](C(=O)N[C@@H](CCc2ccccc2)C(=O)N2CCN(C(=O)N3CCOCC3)CC2)[C@@H](O)[C@H]1O	.	-	-	.	.	.	.
CCn1nc(C)c(CCC(=O)O)c1C	-	-	-	-	-	.	.
CC(C)c1ccccc1NC(=O)CSc1n[nH]c(=O)n1C1CC1	-	-	14.5	-	-	-	-
C=C[C@@H]1c2cc(C)ccc2N(S(=O)(=O)c2ccc(C)cc2)[C@H](c2ccccc2)C1(C#N)C#N	-	-	14.0	-	-	-	-
O=C(c1ccccc1)c1ccc(O)cc1O	-	-	34	-	-	-	-
Cc1onc(-c2ccccc2)c1C(=O)Nc1ccc2c(C)cc(=O)oc2c1	-	-	-	-	40.6	.	.	Neddyl conf=-
CC1(c2ccccc2Cl)NC(=O)N(CC(=O)N2CCc3ccccc3C2)C1=O (stereo unspecified)	-	-	-	-	-	.	.
Cc1cc(N2CCNC[C@@H]2C)ccc1N1CCS(=O)(=O)CC1	.	-	-	.	.	.	.
OCCOCCN1CCN(C2=Nc3ccccc3Sc3ccccc32)CC1	-	-	-	-	-	.	.
O=C(Nc1ccc2c(c1)OCO2)c1cc(-c2ccc(O)cc2)on1	-	-	-	-	52	.	.	Neddyl conf=+
CC(C)CN(C(=O)COC(=O)c1cccc2ccccc12)c1c(N)n(Cc2ccccc2)c(=O)[nH]c1=O	-	-	-	-	-	.	.
CCOC(=O)[C@@]12CCC3=C1N(CCC3)C(=O)[C@H](CC(=O)NCc1ccc(OC)c(OC)c1)C2	.	-	-	.	.	.	.

Assay outcomes deposited in PubChem BioAssay by several laboratories.
